Data set [1] relates to Liver. The data set is described as follows: Biodistribution in NMRI mouse liver at 37 MBq/mL, iv after 60 mins postinjection assessed per gram of tissue by gamma counting. Type of data set: ADME, organism-based. To be noted: in vivo, 1 h. A digest of the protocol: (§1)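 Normal mice given the 11C tracer i.v.; killed by decapitation at 2 or 60 min p.i. (n = 4 per time point). Blood collected in tared tube and weighed; organs dissected and weighed, then gamma-counted. Counts background-corrected and expressed as %ID per organ or %ID/g tissue.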

Data set [2] can be described thus: Biodistribution in NMRI mouse urine at 37 MBq/mL, iv after 60 mins postinjection by gamma counting. Format: ADME, organism-based. The settings on record: in vivo, 1 h. The method in brief:
as §1

A short description of data set [3]: Biodistribution in NMRI mouse cerebrum at 37 MBq/mL, iv after 60 mins postinjection by gamma counting. Format: ADME, organism-based. To be noted: in vivo, 1 h. A digest of the protocol: as §1
The test system of data set [4] is Cerebellum. The data set is described as follows: Biodistribution in NMRI mouse cerebellum at 37 MBq/mL, iv after 60 mins postinjection by gamma counting. Type of data set: ADME, organism-based. To be noted: in vivo, 1 h. A digest of the protocol:
as §1

For data set [5], the system named is Kidney. The data set is described as follows: Biodistribution in NMRI mouse kidney at 37 MBq/mL, iv after 60 mins postinjection assessed per gram of tissue by gamma counting. Type of data set: ADME, organism-based. To be noted: in vivo, 1 h. A digest of the protocol:
as §1

The nature of data set [6]: Partition coefficient, log P in Octanol and 0.025 M phosphate buffer at pH7.4 by gamma counter. Format: physicochemical. The settings on record: octanol/0.025 M phosphate buffer, pH 7.4. A digest of the protocol:
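HPLC-purified 11C tracer added to 1-octanol and 2 ml 0.025 M phosphate buffer pH 7.4. Vortexed 3 min at room temperature, centrifuged 2700 g for 10 min. Aliquots of each phase weighed and gamma-counted; P = (cpm/ml octanol)/(cpm/ml buffer). Triplicate.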

Data set [7] is described as follows: Biodistribution in NMRI mouse cerebrum at 37 MBq/mL, iv after 60 mins postinjection assessed per gram of tissue by gamma counting. Format: ADME, organism-based. The settings on record: in vivo, 1 h. The method in brief: as §1
Data set [8] deals with Blood. Briefly: Biodistribution in NMRI mouse blood at 37 MBq/mL, iv after 60 mins postinjection by gamma counting. Type of data set: ADME, organism-based. To be noted: in vivo, 1 h. A digest of the protocol: as §1
Data set [9] concerns Liver. Briefly: Biodistribution in NMRI mouse liver at 37 MBq/mL, iv after 2 mins postinjection by gamma counting. The settings on record: in vivo. Format: ADME, organism-based. A digest of the protocol: as §1
Data set [10] has as its system Cerebellum. Briefly: Biodistribution in NMRI mouse cerebellum at 37 MBq/mL, iv after 2 mins postinjection assessed per gram of tissue by gamma counting. Format: ADME, organism-based. To be noted: in vivo. A digest of the protocol:
as §1

Data set [11] relates to Liver. The data set is described as follows: Biodistribution in NMRI mouse liver at 37 MBq/mL, iv after 60 mins postinjection by gamma counting. Format: ADME, organism-based. To be noted: in vivo, 1 h. A digest of the protocol:
as §1

For data set [12], the system named is Kidney. The data set is described as follows: Biodistribution in NMRI mouse kidney at 37 MBq/mL, iv after 60 mins postinjection by gamma counting. Format: ADME, organism-based. The settings on record: in vivo, 1 h. The method in brief:
as §1

Data set [13] deals with Intestine. The data set is described as follows: Biodistribution in NMRI mouse intestine at 37 MBq/mL, iv after 60 mins postinjection by gamma counting. Type of data set: ADME, organism-based. To be noted: in vivo, 1 h. The method in brief:
as §1

Data set [14] concerns Intestine. The data set is described as follows: Biodistribution in NMRI mouse intestine at 37 MBq/mL, iv after 2 mins postinjection by gamma counting. Format: ADME, organism-based. The settings on record: in vivo. A digest of the protocol: as §1
Data set [15] relates to Cerebellum. The data set is described as follows: Biodistribution in NMRI mouse cerebellum at 37 MBq/mL, iv after 60 mins postinjection assessed per gram of tissue by gamma counting. Format: ADME, organism-based. The settings on record: in vivo, 1 h. A digest of the protocol: as §1
Data set [16] deals with Blood. The data set is described as follows: Biodistribution in NMRI mouse blood at 37 MBq/mL, iv after 60 mins postinjection assessed per gram of tissue by gamma counting. The settings on record: in vivo, 1 h. Format: ADME, organism-based. The method in brief:
as §1

The subject of data set [17] is Blood. Briefly: Biodistribution in NMRI mouse blood at 37 MBq/mL, iv after 2 mins postinjection assessed per gram of tissue by gamma counting. The settings on record: in vivo. Format: ADME, organism-based. A digest of the protocol:
as §1

Data set [18] deals with Kidney. The data set is described as follows: Biodistribution in NMRI mouse kidney at 37 MBq/mL, iv after 2 mins postinjection assessed per gram of tissue by gamma counting. Type of data set: ADME, organism-based. The settings on record: in vivo. The method in brief:
as §1

The nature of data set [19]: Biodistribution in NMRI mouse urine at 37 MBq/mL, iv after 2 mins postinjection by gamma counting. Type of data set: ADME, organism-based. To be noted: in vivo. A digest of the protocol:
as §1

For data set [20], the system named is Cerebellum. The data set is described as follows: Biodistribution in NMRI mouse cerebellum at 37 MBq/mL, iv after 2 mins postinjection by gamma counting. To be noted: in vivo. Format: ADME, organism-based. A digest of the protocol:
as §1

In data set [21] the test system is Blood. Briefly: Biodistribution in NMRI mouse blood at 37 MBq/mL, iv after 2 mins postinjection by gamma counting. Type of data set: ADME, organism-based. To be noted: in vivo. The method in brief:
as §1

Data set [22] concerns Liver. The data set is described as follows: Biodistribution in NMRI mouse liver at 37 MBq/mL, iv after 2 mins postinjection assessed per gram of tissue by gamma counting. Format: ADME, organism-based. The settings on record: in vivo. The method in brief: as §1
The nature of data set [23]: Biodistribution in NMRI mouse cerebrum at 37 MBq/mL, iv after 2 mins postinjection assessed per gram of tissue by gamma counting. Format: ADME, organism-based. To be noted: in vivo. A digest of the protocol:
as §1

Data set [24] in a line: Biodistribution in NMRI mouse cerebrum at 37 MBq/mL, iv after 2 mins postinjection by gamma counting. Format: ADME, organism-based. To be noted: in vivo. The method in brief: as §1
Data set [25] is described as follows: Biodistribution in NMRI mouse hepatobiliary system at 37 MBq/mL, iv after 60 mins postinjection by gamma counting. Format: ADME, organism-based. The settings on record: in vivo, 1 h. The method in brief: as §1
In data set [26] the test system is Kidney. Briefly: Biodistribution in NMRI mouse kidney at 37 MBq/mL, iv after 2 mins postinjection by gamma counting. Type of data set: ADME, organism-based. The settings on record: in vivo. A digest of the protocol:
as §1

The subject of data set [27] is Blood. The data set is described as follows: Blood clearance in NMRI mouse assessed ratio of %ID in blood after 2 mins to %ID in blood after 60 mins at 37 MBq/mL, iv. Format: ADME, tissue-based. The method in brief:
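Normal mice given i.v. 11C tracer; blood collected at 2 and 60 min p.i. (n = 4 per time point), weighed and gamma-counted. Clearance expressed as the ratio of %ID/g blood at 2 min to %ID/g blood at 60 min.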

Data set [28] has as its target T1, Amyloid-beta precursor protein (Homo sapiens, UniProt P05067). Briefly: Binding affinity to beta-amyloid plaques in subiculum of transgenic mouse overexpressing human APP at 1 uM by fluorescence microscopy. Format: tissue-based. The method in brief: (§2)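 Paraffin 8 µm sagittal sections of transgenic APP (London mutation) mouse brain or post-mortem human AD brain; xylol and graded-ethanol deparaffinization, then 1 h incubation with cold compound; tap-water rinse, Mowiol-DABCO mounting. Fluorescence microscopy with UV filter set (excitation 355–425 nm, emission 470 nm longpass). Neighbouring sections immunostained with pan Aβ or AβN25 antibody to check co-localization.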

In data set [29] the target is T1, Amyloid-beta precursor protein. Briefly: Binding affinity to fibrillar beta-amyloid plaques in cortex of patient with Alzheimer's disease at 1 uM by fluorescence microscopy. The method in brief: as §2
The target is the same in data set [30]. Briefly: Binding affinity to core beta-amyloid plaques in vibratome section of transgenic mouse overexpressing human APP at 1 uM by fluorescence microscopy. The method in brief: (§3)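 Vibratome sections of transgenic APP (London mutation) mouse brain cortex incubated with cold compound. Fluorescence microscopy with UV filter set (excitation 355–425 nm, emission 470 nm longpass). For co-localization, one section was incubated first with AβN25 antibody and then with compound.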

The target is the same in data set [31]. The data set is described as follows: Displacement of [125I]IMPY from beta-amyloid plaques in brain homogenate of patient with Alzheimer's disease by gamma counting. Type of data set: tissue-based. A digest of the protocol: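 Gray-matter homogenates of post-mortem AD cortex in PBS pH 7.4, about 100 mg wet tissue/ml. Incubated 2 h at 37 °C, then GF/B vacuum filtration, two PBS washes, gamma counting. Ki from non-linear regression using Ki = IC50/(1+L/Kd).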
In general terms: Displacement assays read how much labelled ligand stays bound in the presence of the test substance.

Data set [32] has the same target. The data set is described as follows: Binding affinity to beta-amyloid plaques in cortex of patient with Alzheimer's disease at 1 uM by fluorescence microscopy. A digest of the protocol: as §2
The target is the same in data set [33]. The data set is described as follows: Binding affinity to vascular beta-amyloid plaques in vibratome section of transgenic mouse overexpressing human APP at 0.1 uM by fluorescence microscopy. To be noted: 1 uM, in the assay text read “at 1 uM” for “at 0.1 uM”. A digest of the protocol: as §3
The target is the same in data set [34]. Briefly: Binding affinity to vascular beta-amyloid plaques in vibratome section of transgenic mouse cortex overexpressing human APP at 1 uM by fluorescence microscopy. The method in brief:
as §3

pKi: −log10 of the molar value. Activity calls are given as the source filed them. No cut-off for these calls is given here.

One may read the logD as the decadic logarithm of the distribution of all forms, ionised or not, between an organic phase and buffer at a given pH. Read a high logD as a more lipophilic compound. Broadly, the pKi is the Ki on a negative log10 scale, so that one unit is a factor of ten. A lower pKi goes with a large Ki.

T1 sequence (P05067 whole entry): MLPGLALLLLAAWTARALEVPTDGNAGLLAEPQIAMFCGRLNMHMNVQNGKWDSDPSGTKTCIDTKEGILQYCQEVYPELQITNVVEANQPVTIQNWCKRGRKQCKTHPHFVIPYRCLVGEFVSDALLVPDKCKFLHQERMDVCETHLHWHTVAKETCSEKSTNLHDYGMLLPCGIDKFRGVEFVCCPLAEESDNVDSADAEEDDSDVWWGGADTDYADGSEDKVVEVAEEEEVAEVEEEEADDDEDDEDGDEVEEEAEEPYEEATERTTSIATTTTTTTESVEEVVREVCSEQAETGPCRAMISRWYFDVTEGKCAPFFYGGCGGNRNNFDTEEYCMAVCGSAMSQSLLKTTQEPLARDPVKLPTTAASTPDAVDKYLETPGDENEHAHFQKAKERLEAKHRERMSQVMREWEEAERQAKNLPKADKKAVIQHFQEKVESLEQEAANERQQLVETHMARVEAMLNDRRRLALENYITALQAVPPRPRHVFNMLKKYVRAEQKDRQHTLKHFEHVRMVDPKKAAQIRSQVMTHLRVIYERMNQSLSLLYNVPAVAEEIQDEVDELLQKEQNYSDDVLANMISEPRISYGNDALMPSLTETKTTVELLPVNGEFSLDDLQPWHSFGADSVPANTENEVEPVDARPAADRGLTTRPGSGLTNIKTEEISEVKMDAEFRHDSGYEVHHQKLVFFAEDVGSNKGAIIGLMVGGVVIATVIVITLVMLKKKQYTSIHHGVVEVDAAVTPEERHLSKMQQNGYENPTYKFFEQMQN

Consider `[11CH3]Nc1ccc(-c2nc3cc(O)ccc3s2)cc1`, for which the Drug uptake in data set [1] was 2.2 % ID/g; in [2] it was 14.6 %ID; in data set [3] it was 0.03 %ID; in [4] it was 0.01 %ID; in data set [5], 1.2 % ID/g; in [7] it was 0.09 % ID/g. Besides, the Drug uptake in data set [8] is on record as 0.5 %ID; in data set [9], 25.8 %ID; in data set [10], 4.4 % ID/g; in data set [11], 4.2 %ID; in data set [12], 0.7 %ID; in data set [13] it was 73.7 %ID. For the same molecule, the Drug uptake in [14] was 12.9 %ID; in data set [15], 0.08 % ID/g; in data set [16], 0.21 % ID/g; in [17], 2.5 % ID/g; in [18] it was 14.2 % ID/g; in [19], 0.35 %ID. Further, the Drug uptake came to 0.57 %ID in [20]; 6 %ID in [21]; 12.1 % ID/g in data set [22]; 4.3 % ID/g in [23]; 1.3 %ID in [24]; 78 %ID in data set [25]. For the same molecule, the Drug uptake in data set [26] is given as 8.1 %ID. This molecule showed a logD in [6] of 2.48.
In the case of `[11CH3]Nc1ccc(-c2nc3c(O)cccc3s2)cc1`, the Drug uptake in data set [1] stood at 3.7 % ID/g; in [2], 22.7 %ID; in data set [3] it was 0.1 %ID; in data set [4], 0 %ID; in data set [5] it was 1.2 % ID/g; in [7], 0.3 % ID/g. Besides, the Drug uptake is 2.3 %ID in [8]; 21.2 %ID in data set [9]; 2.7 % ID/g in [10]; 6.4 %ID in data set [11]; 0.6 %ID in data set [12]; 52.3 %ID in [13]. Further, the Drug uptake is recorded as 12 %ID in data set [14]; 0.6 % ID/g in [15]; 1 % ID/g in data set [16]; 6.5 % ID/g in data set [17]; 19.4 % ID/g in [18]; 0.2 %ID in data set [19]. In addition, the Drug uptake is 0.2 %ID in [20]; 13.8 %ID in [21]; 11.1 % ID/g in [22]; 3.8 % ID/g in data set [23]; 1.2 %ID in [24]; 59 %ID in [25]. This molecule also displayed a Drug uptake in data set [26] of 10.6 %ID. The Ratio in [27] came to 6. For the same molecule, the logD in data set [6] was found to be 3.18.
As to `CNc1ccc(-c2nc3cc(O)ccc3s2)cc1`, the result in data set [28], in [29], in data set [30], in [32], in data set [33] and in data set [34] was Active. This molecule had a negative-log Ki (pKi) in [31] of 7.94.
Regarding `CNc1ccc(-c2nc3cccc(O)c3s2)cc1`, the result in data set [28], in data set [29], in data set [32], in data set [33] and in data set [34] was Active. Moreover, in data set [31], the pKi was 7.95.

(Values after ChEMBL document CHEMBL1137725, “11C-labelled PIB analogues as potential tracer agents for in vivo imaging of amyloid beta in Alzheimer's disease” (Eur J Med Chem, 2009).)
